From ChEMBL document CHEMBL1142963, “Novel sigma receptor ligands: synthesis and biological profile” (J Med Chem, 2007)
The source made the active and inactive calls. The rule behind the calls is not given here.

Columns and labels:
[1] = target: Muscarinic acetylcholine receptor; assay: Displacement of [3H]QNB from rat cortex muscarinic receptor
How it was run: (§1)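 Rat brain tissue by target: striatum for D1, D2 and DAT; olfactory tubercle for D3; cortex for muscarinic, 5-HT3, 5-HT2A, α1, α2, H1, NMDA and SERT; guinea pig cortex for 5-HT4. Inhibitors at seven to nine concentrations. After incubation, samples were filtered on glass fibre filters, washed three times with ice-cold buffer and counted by liquid scintillation. Ki values were derived by curve fitting.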

Rattus norvegicus [2] = organism: Rattus norvegicus; assay: Increase in TG-2 expression in albino Wistar rat primary astroglial cells at 25 uM after 24 hrs; type: functional
How it was run: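 Primary Wistar rat astrocytes at 14 DIV were exposed to ligand 25 µM for 24 h. Densitometric percentage of TG-2 versus untreated control; HUVEC extract as positive control. Mean ± SD of four experiments.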

[3] = target: T1, Adrenergic receptor alpha-2 (Rattus norvegicus, UniProt P22086+P19328+P22909); assay: Displacement of 3H]RX821002 from rat cortex adrenergic alpha-2 receptor; how it was run: as §1
T1 sequence (P22086 whole entry): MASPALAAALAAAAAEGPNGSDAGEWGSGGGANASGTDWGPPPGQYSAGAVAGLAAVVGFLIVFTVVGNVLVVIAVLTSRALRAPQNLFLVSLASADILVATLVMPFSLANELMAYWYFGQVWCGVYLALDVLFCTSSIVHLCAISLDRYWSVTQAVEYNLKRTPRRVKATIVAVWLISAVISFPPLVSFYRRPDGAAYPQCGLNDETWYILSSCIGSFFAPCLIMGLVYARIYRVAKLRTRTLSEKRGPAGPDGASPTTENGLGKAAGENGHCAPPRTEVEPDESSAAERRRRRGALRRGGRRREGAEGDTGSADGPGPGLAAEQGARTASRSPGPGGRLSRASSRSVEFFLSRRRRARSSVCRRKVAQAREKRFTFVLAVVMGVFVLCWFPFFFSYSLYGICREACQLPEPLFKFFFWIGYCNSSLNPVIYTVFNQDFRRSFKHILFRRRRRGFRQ
T1 sequence (P19328 whole entry): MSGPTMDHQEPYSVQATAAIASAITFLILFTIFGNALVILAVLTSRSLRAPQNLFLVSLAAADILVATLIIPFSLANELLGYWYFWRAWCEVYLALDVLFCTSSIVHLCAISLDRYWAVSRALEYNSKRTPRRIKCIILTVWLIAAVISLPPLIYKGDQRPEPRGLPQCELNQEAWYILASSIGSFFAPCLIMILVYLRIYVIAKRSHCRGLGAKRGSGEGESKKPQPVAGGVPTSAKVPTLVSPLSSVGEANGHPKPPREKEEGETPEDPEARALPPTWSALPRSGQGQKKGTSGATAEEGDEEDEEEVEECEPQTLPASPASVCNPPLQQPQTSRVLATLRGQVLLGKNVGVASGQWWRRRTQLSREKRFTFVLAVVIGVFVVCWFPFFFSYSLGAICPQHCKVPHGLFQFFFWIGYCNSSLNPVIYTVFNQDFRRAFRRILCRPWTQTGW
T1 sequence (P22909 whole entry): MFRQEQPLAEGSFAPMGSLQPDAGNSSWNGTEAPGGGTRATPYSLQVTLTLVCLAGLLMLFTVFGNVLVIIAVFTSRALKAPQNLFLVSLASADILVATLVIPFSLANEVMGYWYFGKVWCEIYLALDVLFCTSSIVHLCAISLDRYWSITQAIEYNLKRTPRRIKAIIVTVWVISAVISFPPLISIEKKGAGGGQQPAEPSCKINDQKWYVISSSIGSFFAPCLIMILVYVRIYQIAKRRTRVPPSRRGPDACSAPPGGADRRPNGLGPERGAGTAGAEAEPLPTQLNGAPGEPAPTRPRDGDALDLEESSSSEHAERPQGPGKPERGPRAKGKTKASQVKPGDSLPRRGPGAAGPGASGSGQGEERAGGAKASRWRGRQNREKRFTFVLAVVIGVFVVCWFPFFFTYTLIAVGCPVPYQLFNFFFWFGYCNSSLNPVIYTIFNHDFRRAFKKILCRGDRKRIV

Rattus norvegicus [4] = organism: Rattus norvegicus; assay: Increase in TG-2 expression in albino Wistar rat primary 14 DIV astroglial cell at 25 uM after 24 hrs by CLSM analysis; type: functional
How it was run: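 Astrocytes at 14 DIV were treated with 25 µM for 24 h and fixed in 4% paraformaldehyde for 20 min. They were blocked with 1% normal serum for 1 h, then incubated overnight with anti-TG-2 monoclonal (1:500), followed by FITC and TRITC anti-IgG (1:64, 2 h each). Confocal imaging at fixed settings measured cytosolic and nuclear fluorescence intensity versus control after nonspecific subtraction.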

Glutamate NMDA receptor = assay: Displacement of [3H]CGP-39653 from rat cortex NMDA receptor; how it was run: as §1
[5] = Displacement of [3H]DTG rom guinea pig brain sigma 2 receptor; parameters: species or system Cavia porcellus
[6] = target: 5-hydroxytryptamine receptor 2A (Rattus norvegicus, UniProt P14842); assay: Displacement of [3H]ketanserin from rat cortex 5HT2A receptor; how it was run: as §1
Chain of 5-hydroxytryptamine receptor 2A (P14842 whole entry): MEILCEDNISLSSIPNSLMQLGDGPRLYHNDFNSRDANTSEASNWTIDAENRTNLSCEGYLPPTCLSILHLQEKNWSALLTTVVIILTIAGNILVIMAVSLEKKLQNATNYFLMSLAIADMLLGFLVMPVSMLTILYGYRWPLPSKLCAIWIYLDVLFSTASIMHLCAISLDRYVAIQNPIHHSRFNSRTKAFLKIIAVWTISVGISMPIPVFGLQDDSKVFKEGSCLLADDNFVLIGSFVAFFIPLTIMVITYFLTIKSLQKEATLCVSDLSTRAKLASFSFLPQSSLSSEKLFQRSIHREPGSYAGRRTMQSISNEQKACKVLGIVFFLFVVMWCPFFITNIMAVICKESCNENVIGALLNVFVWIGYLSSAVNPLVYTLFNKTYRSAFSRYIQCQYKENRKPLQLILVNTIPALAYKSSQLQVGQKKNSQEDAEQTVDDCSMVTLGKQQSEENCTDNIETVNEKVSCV

Rattus norvegicus [7] = organism: Rattus norvegicus; assay: Increase of caspase 3 cleavage in albino Wistar rat primary astroglial cells at 25 uM after 24 hrs relative to control; type: functional
How it was run: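 Primary astrocytes from 1–2-day-old Wistar rat brains were grown 14 DIV, then exposed to ligand 25 µM for 24 h. Cells were lysed and sonicated, and 30 µg protein was run on 10% SDS-PAGE. Mean ± SD of four experiments; t test.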

[8] = target: 5-hydroxytryptamine receptor 6 (Rattus norvegicus, UniProt P31388); assay: Displacement of [3H]5HT from rat cloned 5HT6 receptor expressed in HEK293 cells; type: cell-based
Chain of 5-hydroxytryptamine receptor 6 (P31388 whole entry): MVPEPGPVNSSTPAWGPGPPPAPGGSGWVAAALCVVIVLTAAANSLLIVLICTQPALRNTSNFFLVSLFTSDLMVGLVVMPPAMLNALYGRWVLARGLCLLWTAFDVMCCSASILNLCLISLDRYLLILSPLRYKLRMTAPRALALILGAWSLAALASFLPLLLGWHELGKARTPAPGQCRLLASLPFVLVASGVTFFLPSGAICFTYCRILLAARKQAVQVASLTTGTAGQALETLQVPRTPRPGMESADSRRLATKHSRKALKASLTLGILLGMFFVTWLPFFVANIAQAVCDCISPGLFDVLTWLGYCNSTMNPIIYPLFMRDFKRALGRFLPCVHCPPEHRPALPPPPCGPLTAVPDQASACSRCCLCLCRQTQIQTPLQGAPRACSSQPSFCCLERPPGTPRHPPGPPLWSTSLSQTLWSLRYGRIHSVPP
How it was run: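 Membranes from HEK-293 cells expressing cloned rat 5-HT6 receptor. Inhibitors at seven to nine concentrations. After incubation, samples were filtered on glass fibre filters, washed three times with ice-cold buffer and counted by liquid scintillation. Ki values were derived by curve fitting.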

Histamine H1 receptor = Histamine H1 receptor (Rattus norvegicus, UniProt P31390); assay: Displacement of [3H]pyrilamine from rat cortex histamine H1 receptor; how it was run: as §1
Chain of Histamine H1 receptor (P31390 whole entry): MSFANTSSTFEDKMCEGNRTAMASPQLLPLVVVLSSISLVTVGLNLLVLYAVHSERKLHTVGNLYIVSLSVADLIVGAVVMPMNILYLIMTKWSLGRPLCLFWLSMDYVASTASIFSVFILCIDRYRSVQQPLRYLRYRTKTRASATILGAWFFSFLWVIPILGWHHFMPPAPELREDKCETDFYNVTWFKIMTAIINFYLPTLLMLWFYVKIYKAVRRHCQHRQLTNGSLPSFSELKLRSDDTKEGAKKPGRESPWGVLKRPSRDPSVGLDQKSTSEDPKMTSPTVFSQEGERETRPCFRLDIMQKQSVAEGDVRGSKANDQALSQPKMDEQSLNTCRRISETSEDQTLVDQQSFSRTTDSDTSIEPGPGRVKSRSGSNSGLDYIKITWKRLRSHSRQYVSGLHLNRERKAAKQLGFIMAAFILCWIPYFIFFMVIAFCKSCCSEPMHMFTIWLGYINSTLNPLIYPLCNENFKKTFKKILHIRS

[9] = target: T2, 5-hydroxytryptamine receptor 3A (Rattus norvegicus, UniProt P35563); assay: Displacement of [3H]LY278584 from rat cortex 5HT3 receptor; how it was run: as §1
T2 sequence (P35563 whole entry): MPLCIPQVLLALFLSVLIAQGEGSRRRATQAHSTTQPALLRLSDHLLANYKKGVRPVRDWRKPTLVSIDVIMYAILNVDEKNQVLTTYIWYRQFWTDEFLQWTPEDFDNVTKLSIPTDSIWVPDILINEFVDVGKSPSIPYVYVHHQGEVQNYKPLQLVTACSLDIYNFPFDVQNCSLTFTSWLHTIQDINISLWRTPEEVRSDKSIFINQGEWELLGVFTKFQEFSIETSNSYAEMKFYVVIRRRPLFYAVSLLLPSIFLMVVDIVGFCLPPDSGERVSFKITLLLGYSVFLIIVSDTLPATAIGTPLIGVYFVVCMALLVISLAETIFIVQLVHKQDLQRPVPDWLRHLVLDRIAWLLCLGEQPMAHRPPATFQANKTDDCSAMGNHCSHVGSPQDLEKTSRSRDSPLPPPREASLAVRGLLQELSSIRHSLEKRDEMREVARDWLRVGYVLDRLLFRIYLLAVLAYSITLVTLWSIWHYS

[10] = Displacement of [3H]MK-801 from rat cortex NMDA channel; how it was run: as §1

In the case of `COC(=O)C1(c2ccc(C)cc2)CC1CN1CCC(O)(c2ccccc2)CC1` (configuration not stated), the Ki [1] is reported as greater than 10 µM, the Activity (Rattus norvegicus [2]) is reported as “Active” and the Ki [3] is reported as 9.414 µM. For the same compound, the Activity (Rattus norvegicus [4]) was “Active”, the Ki (Glutamate NMDA receptor) was greater than 10 µM and the Ki [5] was 0.0508 µM. The Ki [6] was 3.15 µM, the Activity (Rattus norvegicus [7]) was “Active” and the Ki [8] was greater than 10 µM. The Ki (Histamine H1 receptor) was 1.42 µM, the Ki [9] was greater than 10 µM and the Ki [10] was greater than 10 µM.
